# Shown are actives, neighbours in structure and some others; about 4.5% of the full set was active somewhere.
# OX1R antag-1 = blocks the human orexin 1 receptor. inhibition, % at 6.6 µM. OX1R-expressing cells, FRET antagonist read-out. AID 485270. 1.8% of 330,000 active. O43613; in the data active = inhibition mostly above about 38%, no sharp cut-off; inactive = mostly below about 40%;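 also: 0% = agonist challenge alone and 100% = reference antagonist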
# TAAR1 antag = antagonists of human TAAR1; AID 624466; 1.5% of 360,000 active; Q96RJ0; inhibition, % at 3 µM; CHO RD-HGA16 TAAR1, Fluo-8 calcium fluorescence, antagonist;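 active = inhibition above a per-plate cutoff, the mean inhibition of test compounds on that plate plus 3 SD, cut at about 49% in these data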;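 also: 0% = DMSO plus EC80 beta-PEA response and 100% = DMSO alone without agonist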
#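 Test system: RD-HGA16 CHO cells with stable hTAAR1 and Gα16 / Probe or stimulus: EC80 β-phenethylamine stimulus / Times: seeding 17-24 h prior, 75-min 37 °C, 30-min RT dye loading / Detection: Fluo-8 calcium-sensitive fluorescence / Read-out basis: % inhibition scaled between DMSO and EC80 PEA controls / Repeats: singlicate, one well per test compound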
# CHO parental Ca = counter-screen: ATP calcium response change in parental CHO cells; inhibition, % at 5.6 µM; parental CHO-K1, ATP-induced calcium, Fluo-8 fluorescence; 0.63% of 330,000 active;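 active = inhibition above that plate's mean sample inhibition plus 3 SD, cut at about 26% in these data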;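 also: 0% = ATP-challenged DMSO wells and 100% = DMSO wells without ATP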
#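 Test system: parental CHO cells; detection: calcium-sensitive Fluo-8 fluorescence; evaluation: percent inhibition of calcium signal; also added: ATP as calcium-mobilizing challenge; repeats: one well per compound; control set: ATP-challenged DMSO wells low, unchallenged DMSO wells high; compound: single nominal dose of 5.6 µM per compound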
# OX1R antag-2 = antagonists of human orexin 1 receptor | 0.43% of 330,000 active | CHO/OX1R cells, Fluo-8 calcium fluorescence, orexin A | inhibition, % at 5 µM | AID 434989;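 active = inhibition above its plate's threshold, mean inhibition of all tested compounds on the plate plus 3 SD, cut at about 37% in these data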;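 also: 0% = orexin A challenge wells and 100% = SB-334867-A antagonist wells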
# TAAR1 ag = agonists of human TAAR1. CHO RD-HGA16 TAAR1, Fluo-8 calcium fluorescence; vehicle wells 0%, saturating PEA agonist 100%. activation, % at 3 µM. 0.99% of 360,000 active;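 active = activation above the mean activation of all test compounds in the run plus 3 SD, cut at about 38% in these data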
#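 System: CHO-derived RD-HGA16 cells with stable Gα16 and human TAAR1 / Times: 17-24 h plating, Fluo-8 75 min 37 °C, 30 min RT / Technique: calcium-sensitive Fluo-8 signal, excitation 470-495, emission 515-575 nm / Measure: % activation relative to PEA EC100 response / Benchmarks: DMSO and PEA EC100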
# GPR7 antagonist = blocks human GPR7 receptor signaling. AID 1861. P48145. 1.1% of 290,000 active. GPR7-expressing cells, fluorescence antagonist assay. inhibition, % at 4.4 µM; in the data active = inhibition above about 16%, passing the limit was not always enough;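 also: cells stimulated with the agonist NPW; 0% = agonist with vehicle and 100% = vehicle without agonist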
# Target sequence (P48145 whole entry, looked up): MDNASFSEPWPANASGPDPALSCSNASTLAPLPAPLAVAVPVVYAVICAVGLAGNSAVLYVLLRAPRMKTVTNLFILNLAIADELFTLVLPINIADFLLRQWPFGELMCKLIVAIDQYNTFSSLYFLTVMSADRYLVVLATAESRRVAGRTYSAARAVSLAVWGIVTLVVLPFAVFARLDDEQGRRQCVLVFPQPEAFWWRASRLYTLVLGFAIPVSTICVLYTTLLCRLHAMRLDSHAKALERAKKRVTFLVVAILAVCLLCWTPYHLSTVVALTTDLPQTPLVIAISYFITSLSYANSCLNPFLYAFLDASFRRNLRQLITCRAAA
# TAAR1 ag confirm = human TAAR1 agonism, confirmed; CHO RD-HGA16 TAAR1, Fluo-8 calcium fluorescence; scaled: DMSO 0%, maximal phenethylamine 100%; AID 651783; activation, % at 3 µM; 82% of 2,400 active; shares compounds with TAAR1 ag;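 active = activation above a cutoff set at the run's mean compound activation plus 3 SD, cut at about 39% in these data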
# Ga16 ag counter = counter-screen for TAAR1 agonists: nonselective agonists in parental cells. shares compounds with TAAR1 ag. CHO-Ga16 parental, Fluo-8 calcium fluorescence; normalized to maximal ATP response, DMSO zero. activation, % at 3 µM. 50% of 2,400 active;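 active = activation above the run cutoff, the mean activation over all tested wells plus 3 SD, cut at about 12% in these data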;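 also: 0% = DMSO wells and 100% = maximal ATP response on the peak over basal ratio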
# TAAR1 desensitize = TAAR1 response desensitization, agonist counter-screen. 46% of 2,400 active. CHO RD-HGA16 hTAAR1, Fluo-8 calcium, beta-PEA response inhibition. inhibition, % at 3 µM. shares compounds with TAAR1 ag. AID 651951;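 active = inhibition above the run cutoff, the mean inhibition of all test compounds plus 3 SD, cut at about 49% in these data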;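 also: beta-PEA stimulus applied at its EC80; loss of beta-PEA calcium signal after compound pretreatment read as receptor desensitization; 0% = DMSO with beta-PEA at EC80 and 100% = DMSO alone without agonist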
# Ga16 antag count = counter-screen for TAAR1 agonists: nonselective Ga16 antagonists | shares compounds with TAAR1 ag | CHO-Ga16 ATP-induced calcium, Fluo-8 fluorescence | inhibition, % at 3 µM | 39% of 2,400 active | AID 651952;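 active = inhibition above the plate's mean compound inhibition plus 3 SD, computed per plate, cut at about 22% in these data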;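 also: 0% = EC80 ATP with DMSO and 100% = DMSO wells without ATP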
# Active calls of the source: *; · = no result shown.
SMILES,OX1R antag-1,TAAR1 antag,CHO parental Ca,OX1R antag-2,TAAR1 ag,GPR7 antagonist,TAAR1 ag confirm,Ga16 ag counter,TAAR1 desensitize,Ga16 antag count
CC1OC(NCCc2ccccc2)C(O)C(O)C1O (stereo not given),8.5,·,-6.5,-12.7,·,5.1,·,0.2,·,1.5
COc1cc(/C=C/[N+](=O)[O-])ccc1OC(=O)c1cccnc1,·,24.1,·,·,56.3*,-3.8,87.1*,62.5*,67.2*,60.0*
CC1(C)OC(c2ccccc2)=C/C(=C/C=C2C(=O)NC(=O)NC2=O)O1,24.6,69.6*,5.7,21.7,98.3*,-14.8,10.2,20.9*,31.3,32.7*
CCOc1cc2c(cc1OCC)-n1cccc1C(c1ccc(F)c(OC)c1)NC2 (stereo not given),5.2,21.4,-1.0,-6.8,19.0,3.3,·,·,·,·
CCCCN1C(=O)NC(=O)C2(Cc3c(nc4ccccn4c3=O)N3CCc4ccccc4C32)C1=O (stereo not given),0.6,23.7,-5.0,-26.7,61.2*,-11.1,90.0*,33.5*,39.7,11.3
CN1C(=O)N(C)C(=O)C(NS(=O)(=O)c2ccc(N)cc2)(c2ccccc2)C1=O,·,-29.0,·,·,1.5,·,·,·,·,·
N[C@H](CO)Cc1ccccc1,·,13.9,·,·,52.5*,·,74.3*,1.0,36.6,8.9
COc1cccc(C(=O)C2CN(C)CC2c2ccc(Cl)cc2)c1 (stereo not given),19.0,-0.2,-10.1,-12.9,3.8,15.8,·,·,·,·
O=C1NC(=O)C(=Cc2ccc(Sc3ccccc3)o2)C(=O)N1,6.4,11.8,-5.3,-15.0,21.2,-5.6,·,·,·,·
COC(=O)C1=C(c2ccc(OC)c(OC)c2)C[C@@H]2CC[C@H]1N2C(=O)N1CCC(O)CC1,4.8,6.9,6.4,-4.8,4.6,·,·,·,·,·
CC(Cc1ccccc1Sc1ccccc1)N(C)C (stereo not given),-0.8,9.3,-23.7,-19.4,47.8*,-3.7,69.6*,2.1,11.9,10.4
Cc1ccc(N2C(=O)NC(=O)/C(=C\C=C\c3ccco3)C2=O)cc1C,11.2,35.3,-3.1,-6.9,53.8*,-7.9,75.7*,47.8*,68.7*,28.7*
Cc1ccccc1CCNCc1cc2cccc(C)c2[nH]c1=O,7.8,85.9*,-14.8,-54.5,107.7*,-5.1,112.4*,16.5*,98.3*,7.4
CNc1ccc2oc(C[C@H]3O[C@@]4(CC[C@H]3C)O[C@H]([C@H](C)C(=O)c3ccc[nH]3)[C@H](C)C[C@H]4C)nc2c1C(=O)O,20.4,105.9*,59.1*,67.4*,198.3*,·,183.6*,145.9*,106.8*,100.8*
COc1cc2c(cc1/C=C/[N+](=O)[O-])OCO2,·,-17.2,·,·,0.4,-2.9,·,·,·,·
CCC1(C(=O)c2ccc(C)cc2)C2c3ccccc3OC(=O)C21C(=O)O (stereo not given),17.4,4.7,-1.9,-6.1,-0.3,-8.6,·,·,·,·
COc1cc(O)cc2c1C(=O)O[C@@H](C)CCCC(=O)CCCCC2,10.4,19.3,-19.2,-23.7,62.2*,29.0,30.4,9.6,9.5,18.2
Cc1cccn2c(=O)c3c(nc12)N1CCc2ccccc2C1C1(C3)C(=O)NC(=O)N(C)C1=O (stereo not given),6.3,43.0,-20.8,-14.2,21.6,-11.5,·,·,·,·
COc1cccc(CNCCc2ccc3c(c2)OCO3)c1OC,-1.2,7.6,-13.4,-28.4,7.9,-17.3,·,·,·,·
COc1cc(CCN)ccc1O,9.4,31.2,-9.4,-9.9,89.9*,·,86.8*,3.6,66.7*,7.0

# Screens as filed in PubChem BioAssay.
